The subject of series [1] is Human immunodeficiency virus 1. Put plainly: Antiviral activity against HIV1 with RT L100I mutation by cytopathic cell killing assay. In kind it is functional, organism-based. (Cytopathic effects are the visible damage that an infection or toxin causes in cultured cells.)
The subject of series [2] is Human immunodeficiency virus 1. Put plainly: Antiviral activity against HIV1 with RT K101E mutation by cytopathic cell killing assay. In kind it is functional, organism-based.
Series [3] deals with Human immunodeficiency virus 1. Description: Antiviral activity against HIV1 with RT K103N mutation by cytopathic cell killing assay. Format: functional, organism-based.
The test system of series [4] is Human immunodeficiency virus 1. Put plainly: Antiviral activity against HIV1 infected CEM cells. In kind it is functional, organism-based. To be noted: Human immunodeficiency virus 1, CCRF-CEM. A digest of the protocol:
(§1)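 Cell-based assay in HIV-1-infected CEM cells, read out as protection from virus-induced cell killing.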

In series [5] the test system is Human immunodeficiency virus 1. Description: Antiviral activity against wild type HIV1 NL4-3 by cytopathic cell killing assay. Format: functional, organism-based. The conditions noted are these: Human immunodeficiency virus 1, NL4-3. In outline: as §1
The target in series [6] is Human immunodeficiency virus type 1 reverse transcriptase (Human immunodeficiency virus 1, UniProt Q72547). Put plainly: Inhibition of HIV1 NL4-3 reverse transcriptase.
Series [7] concerns Human immunodeficiency virus 1. Put plainly: Antiviral activity against HIV1 with RT Y181C mutation by cytopathic cell killing assay. Format: functional, organism-based.
Series [8] in a line: Toxicity against CEM cells. In kind it is cell-based. The conditions noted are these: human, CEM (CCRF-CEM) cells; read-out: TC50 (the source's name).
Series [9] deals with Human immunodeficiency virus 1. Description: Antiviral activity against HIV1 with RT V108I mutation by cytopathic cell killing assay. In kind it is functional, organism-based.
Series [10] concerns Human immunodeficiency virus 1. Description: Antiviral activity against HIV1 with RT Y188C mutation by cytopathic cell killing assay. Format: functional, organism-based.
Series [11] concerns Human immunodeficiency virus 1. Description: Antiviral activity against HIV1 with RT V106A mutation by cytopathic cell killing assay. In kind it is functional, organism-based.

The term EC50 denotes the concentration giving half of the maximal effect. The IC50 is the concentration that gives 50% inhibition. As to `CC(=O)N(C)c1cccc2c1nc(-c1c(F)cccc1F)n2Cc1c(F)cccc1F`, the EC50 in series [1] was 1660 nM; in series [2], 640 nM; in series [3] it was > 10000 nM; in series [4], 20 nM; in [5], 40 nM; in series [7], 400 nM. Moreover, the EC50 in [9] was > 10000 nM; in series [10], 540 nM; in series [11], 50 nM. The compound further registered an IC50 in [6] of 320 nM. The CC50 in series [8] was > 100000 nM.

For the origin of these results see ChEMBL document CHEMBL1148728, “Synthesis, biological activity, and crystal structure of potent nonnucleoside inhibitors of HIV-1 reverse transcriptase that retain activity against mutant forms of the enzyme” (J Med Chem, 2007).
